According to ChEMBL document CHEMBL1136257, “New highly active taxoids from 9beta-dihydrobaccatin-9,10-acetals. Part 3” (Bioorg Med Chem Lett, 2003):
Values after ≈ are worked out from the molar mass of the structure shown.

How the values were obtained:
P388 = experiment: Cytotoxic activity against mouse leukemia P388 cell line; format: functional
Summary of the method: (§1)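 Growth inhibition (IC50) of mouse leukemia P388 and human lung cancer PC-6 and PC-12 cells after 72 h continuous exposure to compound; IC50 taken as the concentration giving 50% growth inhibition.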

PC-6 = experiment: Cytotoxic activity against human lung cancer PC-6 cell line; format: functional; summary of the method: as §1
PC-12 = experiment: Cytotoxic activity against human lung cancer PC-12 cell line
[1] = Solubility of compound in JP1 at pH 1.2 using UV assay; format: physicochemical; conditions: JP1, pH 1.2
[2] = Solubility in water using UV assay; format: physicochemical
Mus musculus [3] = experiment: Mortality was determined in mice inoculated with B16 melanoma BL6 cells sc at a dose 100 mg/kg by intravenous administration; 0/6; format: functional
[4] = Solubility of compound in JP2 at pH 6.8 using UV assay; format: physicochemical; conditions: JP2, pH 6.8
Mus musculus [5] = experiment: Mortality was determined in mice inoculated with B16 melanoma BL6 cells sc at a dose 600 mg/kg by peroral administration; 0/6; format: functional; conditions: route oral
Mus musculus [6] = experiment: Maximum rate of body weight loss was determined in mice inoculated with B16 melanoma BL6 cells sc at a dose 600 mg/kg by peroral administration; format: functional; conditions: route oral
Summary of the method: (§2)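 On day 0, B16 melanoma BL6 cells (cultured line) were implanted subcutaneously into C57BL/6 mice, six per group. A single iv or oral dose was given on day 4, and body weight was followed. BWLmax (%) is the maximum rate of body weight loss; a value below 0 means no loss.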

Mus musculus [7] = experiment: Mean tumor weight was determined in mice inoculated with B16 melanoma BL6 cells sc at a dose 600 mg/kg po [IR (%) = (1-TWt/TWc)*100]; format: functional
Summary of the method: (§3)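 C57BL/6 mice (six per group) received subcutaneous B16 melanoma BL6 cells on day 0 and a single iv or oral dose on day 4. Tumors were excised and weighed on day 15. Inhibition rate IR (%) = (1 − mean treated tumor weight/mean control tumor weight) × 100.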

Mus musculus [8] = experiment: Maximum rate of body weight loss was determined in mice inoculated with B16 melanoma BL6 cells sc at a dose 100 mg/kg by intravenous administration; format: functional; summary of the method: as §2
Mus musculus [9] = experiment: Mean tumor weight was determined in mice inoculated with B16 melanoma BL6 cells sc at a dose 100 mg/kg iv [IR (%) = (1-TWt/TWc)*100]; format: functional; summary of the method: as §3
Mus musculus [10] = experiment: Mean tumor weight was determined in mice inoculated with B16 melanoma BL6 cells sc at a dose 8 mg/kg iv [IR (%) = (1-TWt/TWc)*100]; format: functional; summary of the method: as §3
Mus musculus [11] = experiment: Maximum rate of body weight loss was determined in mice inoculated with B16 melanoma BL6 cells sc at a dose 18 mg/kg by intravenous administration; format: functional; summary of the method: as §2
Mus musculus [12] = experiment: Mortality was determined in mice inoculated with B16 melanoma BL6 cells sc at a dose 12 mg/kg by intravenous administration; 0/6; format: functional
Mus musculus [13] = experiment: Maximum rate of body weight loss was determined in mice inoculated with B16 melanoma BL6 cells sc at a dose 8 mg/kg by peroral administration; format: functional; conditions: route oral; summary of the method: as §2
Mus musculus [14] = experiment: Mortality was determined in mice inoculated with B16 melanoma BL6 cells sc at a dose 5.3 mg/kg by intravenous administration; 0/6; format: functional
Mus musculus [15] = experiment: Mean tumor weight was determined in mice inoculated with B16 melanoma BL6 cells sc at a dose 8 mg/kg po [IR (%) = (1-TWt/TWc)*100]; format: functional; summary of the method: as §3
Mus musculus [16] = experiment: Maximum rate of body weight loss was determined in mice inoculated with B16 melanoma BL6 cells sc at a dose 18 mg/kg by peroral administration; format: functional; conditions: route oral; summary of the method: as §2
Mus musculus [17] = experiment: Mean tumor weight was determined in mice inoculated with B16 melanoma BL6 cells sc at a dose 12 mg/kg po [IR (%) = (1-TWt/TWc)*100]; format: functional; summary of the method: as §3
Mus musculus [18] = experiment: Mortality was determined in mice inoculated with B16 melanoma BL6 cells sc at a dose 18 mg/kg by intravenous administration; 0/6; format: functional
Mus musculus [19] = experiment: Mean tumor weight was determined in mice inoculated with B16 melanoma BL6 cells sc at a dose 12 mg/kg iv [IR (%) = (1-TWt/TWc)*100]; format: functional; summary of the method: as §3
Mus musculus [20] = experiment: Mean tumor weight was determined in mice inoculated with B16 melanoma BL6 cells sc at a dose 27 mg/kg po [IR (%) = (1-TWt/TWc)*100]; format: functional; summary of the method: as §3
Mus musculus [21] = experiment: Mortality was determined in mice inoculated with B16 melanoma BL6 cells sc at a dose 18 mg/kg by peroral administration; 0/6; format: functional; conditions: route oral
Mus musculus [22] = experiment: Mortality was determined in mice inoculated with B16 melanoma BL6 cells sc at a dose 27 mg/kg by peroral administration; 0/6; format: functional; conditions: route oral
Mus musculus [23] = experiment: Maximum rate of body weight loss was determined in mice inoculated with B16 melanoma BL6 cells sc at a dose 12 mg/kg by intravenous administration; format: functional; summary of the method: as §2
Mus musculus [24] = experiment: Mortality was determined in mice inoculated with B16 melanoma BL6 cells sc at a dose 8 mg/kg by peroral administration; 0/6; format: functional; conditions: route oral
Mus musculus [25] = experiment: Mortality was determined in mice inoculated with B16 melanoma BL6 cells sc at a dose 8 mg/kg by intravenous administration; 0/6; format: functional
Mus musculus [26] = experiment: Maximum rate of body weight loss was determined in mice inoculated with B16 melanoma BL6 cells sc at a dose 12 mg/kg by peroral administration; format: functional; conditions: route oral; summary of the method: as §2
Mus musculus [27] = experiment: Mortality was determined in mice inoculated with B16 melanoma BL6 cells sc at a dose 12 mg/kg by peroral administration; 0/6; format: functional; conditions: route oral
Mus musculus [28] = experiment: Mean tumor weight was determined in mice inoculated with B16 melanoma BL6 cells sc at a dose 5.3 mg/kg iv [IR (%) = (1-TWt/TWc)*100]; format: functional; summary of the method: as §3
Mus musculus [29] = experiment: Mean tumor weight was determined in mice inoculated with B16 melanoma BL6 cells sc at a dose 18 mg/kg po [IR (%) = (1-TWt/TWc)*100]; format: functional; summary of the method: as §3
Mus musculus [30] = experiment: Mean tumor weight was determined in mice inoculated with B16 melanoma BL6 cells sc at a dose 18 mg/kg iv [IR (%) = (1-TWt/TWc)*100]; format: functional; summary of the method: as §3
Mus musculus [31] = experiment: Maximum rate of body weight loss was determined in mice inoculated with B16 melanoma BL6 cells sc at a dose 8 mg/kg by intravenous administration; format: functional; summary of the method: as §2
Mus musculus [32] = experiment: Maximum rate of body weight loss was determined in mice inoculated with B16 melanoma BL6 cells sc at a dose 5.3 mg/kg by intravenous administration; format: functional; summary of the method: as §2
Mus musculus [33] = experiment: Maximum rate of body weight loss was determined in mice inoculated with B16 melanoma BL6 cells sc at a dose 27 mg/kg by peroral administration; format: functional; conditions: route oral; summary of the method: as §2

SMILES: CC(=O)O[C@H]1C(=O)[C@@]2(C)[C@H]([C@H](OC(=O)c3ccccc3)[C@]3(O)C[C@H](OC(=O)[C@H](O)[C@@H](NC(=O)c4ccccc4)c4ccccc4)C(C)=C1C3(C)C)[C@]1(OC(C)=O)CO[C@@H]1C[C@@H]2O [PACLITAXEL]
- GI50 (P388): 2.93 ng/mL (≈ 0.00343 µM)
- GI50 (PC-6): 1.27 ng/mL (≈ 0.00149 µM)
- GI50 (PC-12): 539 ng/mL (≈ 0.631 µM)

SMILES: CC(=O)O[C@@]12CO[C@@H]1C[C@H](O)[C@@]1(C)C(=O)[C@H](O)C3=C(C)[C@@H](OC(=O)[C@H](O)[C@@H](NC(=O)OC(C)(C)C)c4ccccc4)C[C@@](O)([C@@H](OC(=O)c4ccccc4)[C@H]21)C3(C)C.O.O.O [DOCETAXEL]
- solubility [1]: < 4 µg/mL
- solubility [2]: < 4 µg/mL
- Mortality (Mus musculus [3]): 0
- solubility [4]: < 4 µg/mL
- GI50 (P388): 0.78 ng/mL
- Mortality (Mus musculus [5]): 0
- BWLmax (Mus musculus [6]): <0%
- GI50 (PC-6): 0.41 ng/mL
- GI50 (PC-12): 14.9 ng/mL
- IR (Mus musculus [7]): 6.2%
- BWLmax (Mus musculus [8]): <0%
- IR (Mus musculus [9]): 95.1%

SMILES: CC(=O)O[C@@]12CO[C@@H]1CC[C@@]1(C)[C@@H]3O[C@H](CN4CCOCC4)O[C@@H]3C3=C(C)[C@@H](OC(=O)[C@H](O)[C@@H](NC(=O)OC(C)(C)C)c4ccccn4)C[C@@](O)([C@@H](OC(=O)c4ccccc4)[C@@H]12)C3(C)C
- IR (Mus musculus [10]): 87.2%
- solubility [1]: 1700 µg/mL (≈ 1880 µM)
- BWLmax (Mus musculus [11]): 3.7%
- Mortality (Mus musculus [12]): 0
- BWLmax (Mus musculus [13]): <0%
- Mortality (Mus musculus [14]): 0
- IR (Mus musculus [15]): 27.2%
- solubility [2]: 14 µg/mL (≈ 15.5 µM)
- BWLmax (Mus musculus [16]): 0.3%
- IR (Mus musculus [17]): 84.9%
- Mortality (Mus musculus [18]): 0
- IR (Mus musculus [19]): 94.4%
- IR (Mus musculus [20]): 97.3%
- Mortality (Mus musculus [21]): 0
- solubility [4]: 11 µg/mL (≈ 12.1 µM)
- Mortality (Mus musculus [22]): 0
- GI50 (P388): 0.18 ng/mL (≈ 0.000199 µM)
- BWLmax (Mus musculus [23]): <0%
- Mortality (Mus musculus [24]): 0
- Mortality (Mus musculus [25]): 0
- GI50 (PC-6): 0.39 ng/mL (≈ 0.00043 µM)
- BWLmax (Mus musculus [26]): <0%
- Mortality (Mus musculus [27]): 0
- IR (Mus musculus [28]): 62.4%
- IR (Mus musculus [29]): 93.3%
- IR (Mus musculus [30]): 95.6%
- GI50 (PC-12): 0.21 ng/mL (≈ 0.000232 µM)
- BWLmax (Mus musculus [31]): <0%
- BWLmax (Mus musculus [32]): <0%
- BWLmax (Mus musculus [33]): 4.5%

SMILES: CC(=O)O[C@@]12CO[C@@H]1CC[C@@]1(C)[C@@H]3O[C@H](CN4CCOCC4)O[C@@H]3C3=C(C)[C@@H](OC(=O)[C@H](O)[C@@H](NC(=O)OC(C)(C)C)c4ccccc4)C[C@@](O)([C@@H](OC(=O)c4ccccc4)[C@@H]12)C3(C)C
- solubility [1]: 1200 µg/mL (≈ 1330 µM)
- solubility [2]: < 4 µg/mL
- solubility [4]: < 4 µg/mL
- GI50 (P388): 0.02 ng/mL (≈ 2.21e-05 µM)
- GI50 (PC-6): 0.38 ng/mL (≈ 0.00042 µM)
- GI50 (PC-12): 0.02 ng/mL (≈ 2.21e-05 µM)
